ChEMBL document CHEMBL5705885, “CYT387, a selective JAK1/JAK2 inhibitor: in vitro assessment of kinase selectivity and preclinical studies using cell lines and primary cells from polycythemia vera patients” (Leukemia, 2009)

Columns and labels:
[1] = target: Serine/threonine-protein kinase B-raf (Homo sapiens, UniProt P15056); assay: Inhibition of BRAF (unknown origin)
[2] = target: Dual specificity protein kinase CLK1 (Homo sapiens, UniProt P49759); assay: Inhibition of CLK1 (unknown origin)
[3] = target: Homeodomain-interacting protein kinase 4 (Homo sapiens, UniProt Q8NE63); assay: Inhibition of HIPK4 (unknown origin)
[4] = target: Mitogen-activated protein kinase kinase kinase kinase 2 (Homo sapiens, UniProt Q12851); assay: Inhibition of MAP4K2 (unknown origin)
[5] = target: T1, Serine/threonine-protein kinase 26 (Homo sapiens, UniProt Q9P289); assay: Inhibition of MST4 (unknown origin)
[6] = target: Serine/threonine-protein kinase PLK3 (Homo sapiens, UniProt Q9H4B4); assay: Inhibition of PLK3 (unknown origin)
[7] = target: Beta-adrenergic receptor kinase 1 (Homo sapiens, UniProt P25098); assay: Inhibition of ADRBK1 (unknown origin)
[8] = target: Tyrosine-protein kinase Blk (Homo sapiens, UniProt P51451); assay: Inhibition of BLK (unknown origin)
[9] = target: Calcium/calmodulin-dependent protein kinase type II subunit alpha (Homo sapiens, UniProt Q9UQM7); assay: Inhibition of CAMK2 alpha (unknown origin)
Sequence of Calcium/calmodulin-dependent protein kinase type II subunit alpha (Q9UQM7 whole entry): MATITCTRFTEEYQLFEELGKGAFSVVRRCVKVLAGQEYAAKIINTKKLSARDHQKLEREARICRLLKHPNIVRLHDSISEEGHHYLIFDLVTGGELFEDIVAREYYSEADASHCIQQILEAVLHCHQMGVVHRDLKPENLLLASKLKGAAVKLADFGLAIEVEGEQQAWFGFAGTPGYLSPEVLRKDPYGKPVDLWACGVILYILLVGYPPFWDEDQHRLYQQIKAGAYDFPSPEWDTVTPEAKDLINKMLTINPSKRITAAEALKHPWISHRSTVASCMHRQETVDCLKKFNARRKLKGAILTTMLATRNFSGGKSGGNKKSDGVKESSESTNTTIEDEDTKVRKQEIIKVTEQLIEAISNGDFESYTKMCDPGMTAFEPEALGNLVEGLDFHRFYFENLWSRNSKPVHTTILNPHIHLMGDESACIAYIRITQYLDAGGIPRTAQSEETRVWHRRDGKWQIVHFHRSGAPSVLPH

[10] = target: Serine/threonine-protein kinase Chk1 (Homo sapiens, UniProt O14757); assay: Inhibition of CHEK1 (unknown origin)
[11] = target: Dual specificity protein kinase CLK3 (Homo sapiens, UniProt P49761); assay: Inhibition of CLK3 (unknown origin)
Sequence of Dual specificity protein kinase CLK3 (P49761 whole entry, canonical isoform): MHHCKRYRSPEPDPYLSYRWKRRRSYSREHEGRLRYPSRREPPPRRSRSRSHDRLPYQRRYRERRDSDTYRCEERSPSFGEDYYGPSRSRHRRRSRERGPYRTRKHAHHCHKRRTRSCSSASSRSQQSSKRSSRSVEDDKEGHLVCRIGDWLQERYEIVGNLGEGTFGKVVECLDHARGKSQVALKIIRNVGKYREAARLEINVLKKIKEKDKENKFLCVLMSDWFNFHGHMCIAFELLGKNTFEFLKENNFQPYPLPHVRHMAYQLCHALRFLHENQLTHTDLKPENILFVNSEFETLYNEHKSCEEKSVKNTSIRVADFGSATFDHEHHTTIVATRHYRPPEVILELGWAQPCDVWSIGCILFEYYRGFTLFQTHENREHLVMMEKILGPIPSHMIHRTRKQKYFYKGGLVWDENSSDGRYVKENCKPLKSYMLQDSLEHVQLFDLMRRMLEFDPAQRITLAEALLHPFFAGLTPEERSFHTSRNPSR

[12] = target: Casein kinase I isoform gamma-1 (Homo sapiens, UniProt Q9HCP0); assay: Inhibition of CSNK1G1 (unknown origin)
[13] = target: Casein kinase I isoform gamma-2 (Homo sapiens, UniProt P78368); assay: Inhibition of CSNK1G2 (unknown origin)
Sequence of Casein kinase I isoform gamma-2 (P78368 whole entry, canonical isoform): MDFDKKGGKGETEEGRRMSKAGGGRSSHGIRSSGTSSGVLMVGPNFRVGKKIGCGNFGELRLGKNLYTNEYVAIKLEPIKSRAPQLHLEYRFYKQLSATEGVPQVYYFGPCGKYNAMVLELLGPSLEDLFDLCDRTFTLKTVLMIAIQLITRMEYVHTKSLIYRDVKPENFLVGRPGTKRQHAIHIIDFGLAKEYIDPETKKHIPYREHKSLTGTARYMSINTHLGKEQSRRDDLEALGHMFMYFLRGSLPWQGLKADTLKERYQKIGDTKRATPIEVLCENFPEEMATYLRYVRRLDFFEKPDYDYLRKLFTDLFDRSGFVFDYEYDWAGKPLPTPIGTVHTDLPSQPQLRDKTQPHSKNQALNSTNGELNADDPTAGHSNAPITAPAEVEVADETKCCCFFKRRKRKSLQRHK

[14] = target: Casein kinase II subunit alpha (Homo sapiens, UniProt P68400); assay: Inhibition of CSNK2A1 (unknown origin)
Sequence of Casein kinase II subunit alpha (P68400 whole entry): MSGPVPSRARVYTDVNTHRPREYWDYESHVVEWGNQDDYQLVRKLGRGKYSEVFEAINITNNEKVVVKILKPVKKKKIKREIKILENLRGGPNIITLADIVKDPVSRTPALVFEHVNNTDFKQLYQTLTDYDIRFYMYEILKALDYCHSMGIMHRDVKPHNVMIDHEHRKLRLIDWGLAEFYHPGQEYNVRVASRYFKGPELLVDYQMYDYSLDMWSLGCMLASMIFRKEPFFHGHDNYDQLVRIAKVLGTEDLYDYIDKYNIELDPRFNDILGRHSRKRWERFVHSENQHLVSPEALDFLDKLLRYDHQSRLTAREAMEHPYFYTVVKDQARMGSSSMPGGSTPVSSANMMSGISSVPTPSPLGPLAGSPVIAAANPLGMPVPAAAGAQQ

[15] = target: Death-associated protein kinase 3 (Homo sapiens, UniProt O43293); assay: Inhibition of DAPK3 (unknown origin)
[16] = target: Ephrin type-A receptor 3 (Homo sapiens, UniProt P29320); assay: Inhibition of EPHA3 (unknown origin)
[17] = target: Receptor tyrosine-protein kinase erbB-2 (Homo sapiens, UniProt P04626); assay: Inhibition of ERBB2 (unknown origin)
[18] = target: Tyrosine-protein kinase Fes/Fps (Homo sapiens, UniProt P07332); assay: Inhibition of FES (unknown origin)
[19] = target: Tyrosine-protein kinase FRK (Homo sapiens, UniProt P42685); assay: Inhibition of FRK (unknown origin)
[20] = target: Mitogen-activated protein kinase 11 (Homo sapiens, UniProt Q15759); assay: Inhibition of MAPK11 (unknown origin)
[21] = target: Mitogen-activated protein kinase 14 (Homo sapiens, UniProt Q16539); assay: Inhibition of MAPK14 (unknown origin)
Sequence of Mitogen-activated protein kinase 14 (Q16539 whole entry): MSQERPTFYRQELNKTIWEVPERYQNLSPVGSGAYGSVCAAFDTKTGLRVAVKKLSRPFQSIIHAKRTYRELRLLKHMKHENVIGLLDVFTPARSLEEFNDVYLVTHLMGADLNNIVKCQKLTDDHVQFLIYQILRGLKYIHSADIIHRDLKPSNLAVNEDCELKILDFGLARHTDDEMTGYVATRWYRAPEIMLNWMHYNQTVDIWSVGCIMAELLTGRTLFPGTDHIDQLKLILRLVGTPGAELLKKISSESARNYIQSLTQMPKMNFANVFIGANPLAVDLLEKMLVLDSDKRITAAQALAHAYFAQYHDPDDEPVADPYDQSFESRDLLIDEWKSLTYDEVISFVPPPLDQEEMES

[22] = target: Serine/threonine-protein kinase Nek6 (Homo sapiens, UniProt Q9HC98); assay: Inhibition of NEK6 (unknown origin)
[23] = target: Serine/threonine-protein kinase PAK 6 (Homo sapiens, UniProt Q9NQU5); assay: Inhibition of PAK6 (unknown origin)
Sequence of Serine/threonine-protein kinase PAK 6 (Q9NQU5 whole entry): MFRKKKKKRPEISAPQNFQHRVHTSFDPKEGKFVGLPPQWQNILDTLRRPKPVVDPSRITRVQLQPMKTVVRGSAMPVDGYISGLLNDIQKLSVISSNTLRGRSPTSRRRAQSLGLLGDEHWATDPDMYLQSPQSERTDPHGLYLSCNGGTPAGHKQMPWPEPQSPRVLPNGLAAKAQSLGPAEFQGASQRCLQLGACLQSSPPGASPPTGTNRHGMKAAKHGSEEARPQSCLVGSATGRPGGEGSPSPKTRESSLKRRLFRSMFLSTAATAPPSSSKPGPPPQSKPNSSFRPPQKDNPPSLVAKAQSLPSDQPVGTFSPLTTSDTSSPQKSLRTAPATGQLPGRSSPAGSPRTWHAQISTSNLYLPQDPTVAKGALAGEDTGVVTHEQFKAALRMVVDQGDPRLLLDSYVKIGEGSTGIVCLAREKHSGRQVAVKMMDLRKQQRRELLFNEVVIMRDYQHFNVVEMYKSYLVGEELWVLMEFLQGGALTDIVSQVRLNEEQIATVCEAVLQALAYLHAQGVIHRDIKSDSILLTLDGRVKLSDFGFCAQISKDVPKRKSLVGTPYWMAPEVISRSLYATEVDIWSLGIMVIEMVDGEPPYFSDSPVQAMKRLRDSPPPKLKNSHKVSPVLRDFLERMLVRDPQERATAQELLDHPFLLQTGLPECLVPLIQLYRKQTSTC

[24] = target: Serine/threonine-protein kinase pim-1 (Homo sapiens, UniProt P11309); assay: Inhibition of PIM1 (unknown origin)
Sequence of Serine/threonine-protein kinase pim-1 (P11309 whole entry): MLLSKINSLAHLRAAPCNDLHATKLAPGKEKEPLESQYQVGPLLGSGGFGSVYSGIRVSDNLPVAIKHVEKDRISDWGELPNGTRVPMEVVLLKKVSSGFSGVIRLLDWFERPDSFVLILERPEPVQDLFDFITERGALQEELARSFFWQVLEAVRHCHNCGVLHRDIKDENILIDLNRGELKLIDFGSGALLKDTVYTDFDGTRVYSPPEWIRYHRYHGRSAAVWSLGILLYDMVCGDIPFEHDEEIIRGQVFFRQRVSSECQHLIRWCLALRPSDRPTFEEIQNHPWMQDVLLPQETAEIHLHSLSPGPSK

[25] = target: Ribosomal protein S6 kinase alpha-3 (Homo sapiens, UniProt P51812); assay: Inhibition of RPS6KA3 (unknown origin)
Sequence of Ribosomal protein S6 kinase alpha-3 (P51812 whole entry): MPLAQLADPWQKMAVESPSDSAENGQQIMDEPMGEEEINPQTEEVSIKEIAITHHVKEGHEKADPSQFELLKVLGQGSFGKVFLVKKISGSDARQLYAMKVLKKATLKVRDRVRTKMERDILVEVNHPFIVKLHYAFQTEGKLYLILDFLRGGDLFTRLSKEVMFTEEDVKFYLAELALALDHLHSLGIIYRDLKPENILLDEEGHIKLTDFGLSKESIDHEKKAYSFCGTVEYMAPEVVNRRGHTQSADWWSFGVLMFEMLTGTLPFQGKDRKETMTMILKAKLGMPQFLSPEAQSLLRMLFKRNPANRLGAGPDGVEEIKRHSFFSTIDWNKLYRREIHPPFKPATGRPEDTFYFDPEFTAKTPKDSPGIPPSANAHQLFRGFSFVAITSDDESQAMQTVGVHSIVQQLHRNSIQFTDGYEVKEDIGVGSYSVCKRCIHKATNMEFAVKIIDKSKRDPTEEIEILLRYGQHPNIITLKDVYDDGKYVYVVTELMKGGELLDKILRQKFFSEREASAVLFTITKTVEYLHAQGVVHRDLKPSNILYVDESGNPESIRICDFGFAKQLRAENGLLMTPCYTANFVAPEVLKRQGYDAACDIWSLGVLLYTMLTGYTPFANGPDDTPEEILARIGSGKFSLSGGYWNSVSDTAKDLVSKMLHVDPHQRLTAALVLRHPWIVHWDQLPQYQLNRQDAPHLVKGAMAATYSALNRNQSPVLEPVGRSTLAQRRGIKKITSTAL

[26] = target: SRSF protein kinase 2 (Homo sapiens, UniProt P78362); assay: Inhibition of SRPK2 (unknown origin)
[27] = target: Tyrosine-protein kinase Yes (Homo sapiens, UniProt P07947); assay: Inhibition of YES1 (unknown origin)
[28] = tested on: BaF3; assay: Antiproliferative activity against mouse BaF3 cells harboring JAK2V617F mutant measured after 72 hrs by Alamar blue staining based analysis; format: functional, cell-based; conditions: BaF3, 72 h
How it was run: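 Ba/F3 murine cells expressing JAK2V617F or MPLW515L. Compound stocks in DMSO were diluted into culture medium. After 72 h at 37 °C in 5% CO2, proliferation was quantified with the Alamar Blue assay.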

[29] = Antiproliferative activity against human CHRF-288-11 cells harboring JAK2T875N mutant measured after 72 hrs by Alamar blue staining based analysis; format: functional, cell-based; conditions: CHRF-288-11, 72 h
How it was run: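 Cells were exposed for 72 h at 37 °C under 5% CO2 to compound made up as DMSO stock and diluted in culture medium. Proliferation was then read by Alamar Blue.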

[30] = tested on: BaF3; assay: Antiproliferative activity against mouse BaF3 cells harboring TEL-JAK3 measured after 72 hrs by Alamar blue staining based analysis; format: functional, cell-based; conditions: BaF3, 72 h
How it was run: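 Murine Ba/F3 cells carrying TEL/JAK2 or TEL/JAK3 fusions, grown in DMEM with 10% fetal calf serum. Compound stocks in DMSO were diluted in culture medium. Proliferation was read by Alamar Blue after 72 h incubation at 37 °C under 5% CO2.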

[31] = species: Homo sapiens; conditions: dose 100.0 nM
[32] = target: Tyrosine-protein kinase JAK2 (Homo sapiens) (UniProt O60674); conditions: dose 100.0 nM
[33] = target: Rho-associated protein kinase 2 (Homo sapiens, UniProt O75116); conditions: dose 100.0 nM
[34] = target: Calcium/calmodulin-dependent protein kinase type 1D (Homo sapiens, UniProt Q8IU85); conditions: dose 100.0 nM
[35] = target: Homeodomain-interacting protein kinase 4 (Homo sapiens) (UniProt Q8NE63); conditions: dose 100.0 nM
[36] = target: Mitogen-activated protein kinase kinase kinase 8 (Homo sapiens, UniProt P41279); conditions: dose 100.0 nM
[37] = target: Mitogen-activated protein kinase kinase kinase 9 (Homo sapiens, UniProt P80192); conditions: dose 100.0 nM
Sequence of Mitogen-activated protein kinase kinase kinase 9 (P80192 whole entry, looked up): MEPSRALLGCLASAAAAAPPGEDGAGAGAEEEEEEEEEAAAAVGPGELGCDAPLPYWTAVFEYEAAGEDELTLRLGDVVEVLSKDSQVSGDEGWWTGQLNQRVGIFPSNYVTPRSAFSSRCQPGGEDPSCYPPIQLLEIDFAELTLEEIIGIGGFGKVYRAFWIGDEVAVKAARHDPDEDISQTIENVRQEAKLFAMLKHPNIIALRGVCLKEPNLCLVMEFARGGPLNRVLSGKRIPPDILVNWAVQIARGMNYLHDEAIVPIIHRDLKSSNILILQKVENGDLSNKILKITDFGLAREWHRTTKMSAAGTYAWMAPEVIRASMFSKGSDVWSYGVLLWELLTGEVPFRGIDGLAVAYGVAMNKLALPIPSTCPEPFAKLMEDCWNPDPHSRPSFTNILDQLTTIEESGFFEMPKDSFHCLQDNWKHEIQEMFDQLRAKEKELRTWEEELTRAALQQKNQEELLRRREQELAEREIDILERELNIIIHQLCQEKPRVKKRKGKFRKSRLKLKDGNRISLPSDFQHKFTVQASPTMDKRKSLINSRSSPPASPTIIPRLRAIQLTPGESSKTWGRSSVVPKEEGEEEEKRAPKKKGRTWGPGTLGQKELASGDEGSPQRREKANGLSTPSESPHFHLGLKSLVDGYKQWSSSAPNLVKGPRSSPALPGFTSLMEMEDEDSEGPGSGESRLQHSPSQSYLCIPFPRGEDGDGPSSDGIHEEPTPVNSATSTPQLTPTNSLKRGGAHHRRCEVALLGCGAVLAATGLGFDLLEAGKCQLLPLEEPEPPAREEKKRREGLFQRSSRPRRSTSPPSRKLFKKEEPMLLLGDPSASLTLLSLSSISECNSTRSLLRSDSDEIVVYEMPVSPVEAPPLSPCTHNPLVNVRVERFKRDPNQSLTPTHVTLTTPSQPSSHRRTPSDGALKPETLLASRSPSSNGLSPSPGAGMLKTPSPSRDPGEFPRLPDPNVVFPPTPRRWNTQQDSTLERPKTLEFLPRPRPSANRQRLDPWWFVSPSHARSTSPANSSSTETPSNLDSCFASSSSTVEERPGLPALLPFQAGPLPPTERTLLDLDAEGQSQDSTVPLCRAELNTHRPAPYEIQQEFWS

[38] = target: Serine/threonine-protein kinase MARK1 (Homo sapiens, UniProt Q9P0L2); conditions: dose 100.0 nM
[39] = target: Macrophage-stimulating protein receptor (Homo sapiens, UniProt Q04912); conditions: dose 100.0 nM
[40] = target: T1, Serine/threonine-protein kinase 26; conditions: dose 100.0 nM
[41] = target: Ribosomal protein S6 kinase alpha-1 (Homo sapiens) (UniProt Q15418); conditions: dose 100.0 nM

## N#CCNC(=O)c1ccc(-c2ccnc(Nc3ccc(N4CCOCC4)cc3)n2)cc1 [MOMELOTINIB]
[1]
  IC50: < 1000 nM
[2]
  IC50: < 1000 nM
[3]
  IC50: < 1000 nM
[4]
  IC50: < 1000 nM
[5]
  IC50: < 1000 nM
[6]
  IC50: < 1000 nM
[7]
  IC50: > 1000 nM
[8]
  IC50: > 1000 nM
[9]
  IC50: > 1000 nM
[10]
  IC50: > 1000 nM
[11]
  IC50: > 1000 nM
[12]
  IC50: > 1000 nM
[13]
  IC50: > 1000 nM
[14]
  IC50: > 1000 nM
[15]
  IC50: > 1000 nM
[16]
  IC50: > 1000 nM
[17]
  IC50: > 1000 nM
[18]
  IC50: > 1000 nM
[19]
  IC50: > 1000 nM
[20]
  IC50: > 1000 nM
[21]
  IC50: > 1000 nM
[22]
  IC50: > 1000 nM
[23]
  IC50: > 1000 nM
[24]
  IC50: > 1000 nM
[25]
  IC50: > 1000 nM
[26]
  IC50: > 1000 nM
[27]
  IC50: > 1000 nM
[28]
  IC50: 1500 nM
[29]
  IC50: 1 nM
[30]
  IC50: 2350 nM
[31]
  inhibition: > 50%
[32]
  inhibition: > 50%
[33]
  inhibition: > 50%
[34]
  inhibition: < 50%
[35]
  inhibition: < 50%
[36]
  inhibition: < 50%
[37]
  inhibition: < 50%
[38]
  inhibition: < 50%
[39]
  inhibition: < 50%
[40]
  inhibition: < 50%
[41]
  inhibition: < 50%
